{"source": "paper PMC8686831", "about": "(Molecular pharmaceutics, 2021)", "key": {"[1]": {"tested_on": "HCT116 p53^−/− subcutaneous xenograft tumors", "assay": "Survival study in subcutaneous xenograft mice", "assay_type": "in vivo, athymic nude mice", "procedure,_shortened": "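Nude mice carried s.c. HCT116 p53+/+ or p53−/− xenografts (10^6 cells, 1:1 media/matrigel). At a mean tumor volume of 100 ± 10 mm3 they were randomized. Dosing was i.v. every 3–4 days for 5 cycles: approximately 74 MBq test compound in 100 μL 30% PEG300 vehicle, or vehicle alone. The p53−/− study added a stable-iodine analogue cohort (approx. 80 μg/kg). Weights were taken daily. Endpoints: distress, significant weight loss, tumor >800 mm3, or ulceration >5 mm.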"}, "[2]": {"tested_on": "healthy athymic nude mice", "assay": "^127I-PARPi toxicity study in healthy mice", "assay_type": "in vivo", "conditions": "2.05 mg/kg intravenously"}}, "data": [{"smiles": "O=C(c1cccc([127I])c1)N1CCN(C(=O)c2cc(Cc3n[nH]c(=O)c4ccccc34)ccc2F)CC1", "note": "[^127I-PARPi]", "values": [{"measurement": "Effect on overall / median survival compared to vehicle", "setting": "[1]", "result": "No significant increase in median survival"}, {"measurement": "Improvement of median survival compared to vehicle control group", "setting": "[1]", "result": "+26%"}, {"measurement": "Median survival (weeks)", "setting": "[1]; i.v., ^123I-MAPi 74 MBq or ^127I-PARPi approx. 80 μg/kg, every 3–4 days, 5 cycles", "result": 3.071, "unit": "weeks"}, {"measurement": "Toxicity (immunohistochemical and blood chemistry analysis)", "setting": "[2]; healthy mice", "result": "no toxicity was observed"}, {"measurement": "Markers associated with liver toxicity (ALP, ALT, AST)", "setting": "[2]; vs. vehicle", "result": "no significant variation compared to vehicle cohorts"}]}]}
